Assay outcomes as filed in PubChem BioAssay.
ARNT TACC3 PPI = disruptors of ARNT/TACC3 protein interaction, primary screen, biochemical, AlphaScreen, single concentration; Transforming acidic coiled-coil-containing protein 3 (Homo sapiens), Q9Y6A5; AlphaScreen His-ARNT PAS-B/GST-TACC3 binding, luminescence; TACC3 fragment carries E629A point mutation; inhibition, % at 9.99 µM; 0.66% of 390,000 active;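 active = mean inhibition of replicates at least 50% and at least half of replicates each reaching 50%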;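 also: 0% = complete ARNT plus TACC3 wells and 100% = ARNT alone without TACC3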
CAL PDZ FP-1 = CAL PDZ peptide-binding inhibitors, primary screen, biochemical, fluorescence polarization, Cer-tagged CAL PDZ, HTS | 0.02% of 330,000 active | AID 504414, 2011 | Golgi-associated PDZ and coiled-coil motif-containing protein (Homo sapiens), Q9HD26 | purified CAL PDZ, TMR-peptide fluorescence polarization, 1 h | inhibition, % at 20 µM;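 active = highest replicate inhibition of at least 40%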;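 also: plate controls were DMSO neutral control wells for no effect and unlabeled competitor peptide control wells for full effect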
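Test system: tagged CAL PDZ domain / Buffer or medium: sodium phosphate/NaCl buffer pH 7.4 with TCEP, IgG, Thesit / Reagent: TMR-labelled reporter peptide T*-PRC34 bound in PDZ groove / Compound dosing: single point, 20 µM / Schedule: 1 h incubation at room temperature before polarization reading / Technique: fluorescence polarization (mP) / Benchmarks: unlabelled peptide, DMSO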
CAL PDZ FP-2 = untagged CAL PDZ binding inhibitors, primary screen, biochemical, fluorescence polarization, HTS; 0.92% of 300,000 active; purified CAL PDZ, TMR-peptide fluorescence polarization, 1 h; AID 602252, 2012; inhibition, % at 24.9 µM;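 active = mean inhibition of at least 30% with at least half of replicates also reaching 30%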;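 also: 0% = DMSO neutral control and 100% = excess unlabeled competitor peptide PRC23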
* hit, by the source's call; . = no result given; + = active, no number. Hits are enriched below; roughly 1.2% of the tested compounds scored in any of these assays.

SMILES	ARNT TACC3 PPI	CAL PDZ FP-1	CAL PDZ FP-2
CCOC(=O)c1[nH]ncc1CN1CCN(Cc2ccc(C)cc2)C(CCO)C1 (stereo not given)	0	-1	-3
CC(C)C1C(C#N)=C(N)Oc2n[nH]c(-c3cccs3)c21 (stereo not given)	-10	-1	54*
Cc1cc(C)c(C(=O)N2CCCC(CNS(=O)(=O)N(C)C)C2)o1 (stereo not given)	0	-1	-3
C[C@@H]1CN([C@@H](C)CO)S(=O)(=O)c2ccc(C#C[C@@H](C)O)cc2O[C@@H]1CN(C)C(=O)Nc1ccccc1	16	.	.
CO[C@@H]1CN(C)C(=O)c2ccc(NS(=O)(=O)c3cn(C)cn3)cc2OC[C@@H](C)NC[C@H]1C	-3	.	.
COc1ccc(NC(=O)N(C)C[C@@H]2Oc3ccc(NS(=O)(=O)c4cn(C)cn4)cc3C(=O)N([C@H](C)CO)C[C@H]2C)cc1	+	.	.
CC1CCCN(C(=O)Cn2cnc3c2c(=O)n(C)c(=O)n3C)C1 (stereo not given)	-4	.	36*
Cc1noc(C)c1S(=O)(=O)Nc1ccc2c(c1)CC(=O)N([C@H](C)CO)C[C@@H](C)[C@H](CN(C)C(=O)Nc1ccc(F)cc1)O2	-3	.	.
O=C(NNC(=S)Nc1ccccc1)c1cc(-c2cccnc2)nc2ccccc12	13	-2	3
O=C(C1CC1)N1C[C@H]2[C@@H](c3ccccc31)[C@H](CO)N2Cc1ccccc1Cl	3	.	.
COCCn1c(SCC(=O)Nc2ccc3[nH]c(=O)[nH]c3c2)nc2ccccc2c1=O	-4	0	-5
CN(C)CCN(C(=O)c1ccc2c(c1)OCCO2)c1nc2cc3c(cc2s1)OCO3	7	-3	-4
COc1ccccc1C(=O)N/N=C(\C)CC(=O)Nc1ccc(Cl)cn1	4	-1	65*
CCOC(=O)C1=C(CC)OC(N)=C(C#N)C1c1ccc(OC)c(C)c1OC (stereo not given)	-6	0	-3
COc1ccccc1-n1ccnc1SCC(=O)NC1CCCC1	-4	-2	-4
COc1ccc(/C=C2\SC(=S)N(CCCC(=O)Nc3ccc(O)cc3)C2=O)cc1	6	-1	-5
COCCn1c(-c2ccco2)csc1=Nc1cccnc1	10	0	.
COc1ccccc1/C=C/C=N/n1c(-c2ccccn2)n[nH]c1=S	65*	0	-4
COc1cccc(-n2c(=O)c3sccc3n(CC(=O)NCC3CCCO3)c2=O)c1 (stereo not given)	4	-3	39*
CCN=c1scc(-c2ccccc2)n1/N=C/c1ccccn1	61*	0	-2
CC(C)NC(=O)N(C)C[C@H]1Oc2cc(C#C[C@H](C)O)ccc2S(=O)(=O)N([C@H](C)CO)C[C@@H]1C	2	.	.
C[C@H](O)C#Cc1ccc2c(c1)O[C@H](CN(C)C(=O)C1CCC1)[C@@H](C)CN([C@H](C)CO)S2(=O)=O	27	.	.
Cc1ccc(S(=O)(=O)N(C)C[C@@H]2Oc3ccc(NC(=O)Nc4c(C)noc4C)cc3C(=O)N([C@H](C)CO)C[C@H]2C)cc1	-16	.	.
COc1ccc(CN2C(=O)c3cccnc3C2=O)cc1S(=O)(=O)N1CC(C)CC(C)C1 (stereo not given)	29*	-1	4
CC(C)NC(=O)N[C@@H]1CC[C@H](CCNS(=O)(=O)c2ccc(Cl)cc2)O[C@H]1CO	-7	.	.
SMILES	ARNT TACC3 PPI	CAL PDZ FP-1	CAL PDZ FP-2
O=S(=O)(c1cccc(-c2n[nH]c(=S)o2)c1)N1CCOCC1	-4	-1	98*
CO[C@@H]1CN(C)C(=O)c2cc(NC(=O)Nc3c(C)noc3C)ccc2OC[C@H](C)N(CC2CC2)C[C@H]1C	-23	.	.
O=S(=O)(c1ccc(Cl)nc1)N1CCOCC1	22*	0	6
C[C@H](CO)N1C[C@H](C)[C@@H](CN(C)S(C)(=O)=O)Oc2ccc(NC(=O)Cc3cn(C)c4ccccc34)cc2CC1=O	-1	.	.
CC(=O)C1CCCN(C(=O)c2ccc3oc(CCc4ccccc4)nc3c2)C1 (stereo not given)	-1	0	47*
O=C(c1cccc(F)c1)N1C[C@@H]2[C@H](c3ccccc31)[C@@H](CO)N2C(=O)C1CCOCC1	-9	.	.
CCNC(=O)Nc1ccc2c(c1)C(=O)N(C)[C@@H]1CC[C@@H](CC(=O)N[C@@H](C)c3ccccc3)O[C@@H]1CO2	3	.	.
C[C@H](NC(=O)C[C@@H]1CC[C@H](NC(=O)c2cccnc2)[C@@H](CO)O1)c1ccccc1	-2	.	.
Cc1cccc(NCc2cc(Cl)ccc2O)n1	-3	-2	-3
CCN=c1scc(-c2ccc(F)cc2)n1/N=C/c1ccccn1	32	1	.
Cc1ccc(/C=N/n2c(-c3ccccn3)n[nH]c2=S)o1	91*	1	-4
N#CC1=C(N)Oc2cc3ccccc3cc2C1c1cccnc1 (stereo not given)	-1	-4	-10
C/C(CC(=O)Nc1ccccc1Br)=N\NC(=O)C(=O)N1CCCC1	6	0	108*
O=C(N/N=C/c1ccccc1O)C(=O)N1CCCCCC1	67*	0	2
C[C@@H]1CN([C@@H](C)CO)C(=O)c2cc(NC(=O)c3ccccc3)ccc2O[C@@H](C)CCCCO[C@H]1CN(C)Cc1ccncc1	3	.	.
C#CCOCCOCCOCCNc1nc(N2CCN(C(=O)CCCCCCCCCCNC(=O)[C@H]([C@@H](C)CC)n3cc(CCCCCN)nn3)CC2)nc(N2CCN(C(=O)CCCCCCCCCCNC(=O)[C@H](CCCCN)n3cc(CCCC(=O)O)nn3)CC2)n1	0	-1	-3
O=[N+]([O-])c1cccc(S(=O)(=O)Nc2ccc3cn[nH]c3c2)c1	-1	0	+
COC(=O)c1ccc(/C=N/Nc2nc(-c3ccccc3)cs2)cc1	-2	-1	.
CN1C(=O)c2cc(NC(=O)c3ccccc3F)ccc2OC[C@@H]2O[C@@H](CC(=O)NCc3ccc4c(c3)OCO4)CC[C@H]21	32	.	.
CC(=O)N1[C@@H]2Cn3c(ccc(C4=CCCCC4)c3=O)[C@H]1[C@@H](C(=O)NC1CCCC1)[C@@H]2CO	-4	.	.
CCC(=O)NC(c1ccc(OC)cc1)c1cc(Cl)c2cccnc2c1O (stereo not given)	0	0	.
CN(C)c1ccc(C(=S)N2CCN(c3ccccc3)CC2)cc1	-7	.	50*
O=C(NCCc1ccccc1)[C@H]1[C@H](CO)[C@H]2Cn3c(ccc(-c4ccccc4)c3=O)[C@@H]1N2	-6	.	.
CC1=NN(c2ccc(C(=O)O)c(N)c2)C(=O)C1	47*	1	16
CCC(=O)N1[C@H](CN(CC)C(=O)c2ccc(F)cc2)[C@@H](c2ccccc2)[C@@H]1CO	5	.	.
CCCN1C[C@@H](C)[C@@H](OC)CN(C)C(=O)c2ccc(NC(=O)Nc3cccc(F)c3)cc2OC[C@H]1C	1	.	.
CCCCCC(=O)NC(=S)Nc1ccc2oc(=O)ccc2c1	-4	-1	86*
CNC[C@H]1Oc2ncc(C#CCC(C)C)cc2C(=O)N([C@H](C)CO)C[C@H]1C	0	.	.
Cc1ccccc1NC(=O)CSc1nnc(-c2ccccn2)o1	.	-3	-3
C[C@H](CO)N1C[C@H](C)[C@@H](CN(C)Cc2ccc(Cl)c(Cl)c2)Oc2c(NC(=O)c3nc4ccccc4s3)cccc2C1=O	-3	.	.
